The target of test [1] is Aldo-keto reductase family 1 member B1 (Rattus norvegicus, UniProt P07943). In words: Inhibition of aldose reductase in rat lenses. An outline of the steps: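 Activity read spectrophotometrically as NADPH oxidation. Five concentrations; IC50 by least-squares fit of linear portion of log(dose)–response curve; triplicate.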
Test [2] can be described thus: DPPH radical scavenging activity. The class given is functional. An outline of the steps: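 Compound in ethanol mixed with ethanolic DPPH; final 0.2–0.0125 mM compound, 0.2 mM DPPH. Absorbance loss at 517 nm followed. IC50 from nine concentrations at 270 min steady state; EC50 = IC50/[DPPH]. Initial rate from linear absorbance decrease over first 30 s at equimolar 0.2 mM. Triplicate.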

A short description of test [3]: Antioxidant activity assessed as inhibition of DOPC liposomes. It counts as functional. Put shortly:
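Unilamellar DOPC liposomes (final 0.8 mM) in 20 mM phosphate buffer pH 7.4 incubated with test compound (10–300 µM) and AAPH initiator (final 10 mM), 50 °C, 80 min. Lipid hydroperoxides extracted with CHCl₃/MeOH (2:1) containing BHT, measured by thiocyanate method at 500 nm against cumene hydroperoxide calibration. IC50 by least-squares fit of linear part of semilog % inhibition plot; triplicate.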

The test system of test [4] is Jejunum. In words: Apparent permeability from mucosal to serosal side in Wistar rat jejunum. It counts as functional, tissue-based. Put shortly:
(§1)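 Jejunum from starved male Wistar rats (250–320 g), 1 cm² exposed, in side-by-side diffusion chambers; 25 min preincubation. Donor: 0.479 mM compound, 10 µM fluorescein paracellular marker, glucose or mannitol in Ringer buffer, applied mucosal (M–S) or serosal (S–M). Acceptor sampled every 25 min to 175 min. Viability checked by PD, Isc, TEER. HPLC-UV 220 nm, fluorescein by fluorescence. Papp calculated.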

Test [5] concerns Jejunum. Briefly: Apparent permeability from serosal to mucosal side in Wistar rat jejunum. The class given is functional, tissue-based. Put shortly:
as §1

For test [6], the system named is Jejunum. In words: Ratio of permeability from serosal to mucosal over mucosal to serosal side of the Wistar rat jejunum.

The structures appear in SMILES notation.

Regarding `O=[N+]([O-])c1ccc(S(=O)(=O)Nc2cc(F)c(O)c(F)c2)cc1`, the IC50 (in general, the concentration needed to halve the response being measured) in test [1] amounted to 44.4 µM.

In the case of `O=S(=O)(Nc1cc(F)c(O)c(F)c1)c1ccccc1`, the IC50 amounted to 32.9 µM in test [1], 49 µM in test [2] and 95.9 µM in test [3]. Moreover, the results for the permeability in the test with Jejunum [4] and in the test with Jejunum [5] were 6.34 ×10⁻⁶ cm/s and 2.91 ×10⁻⁶ cm/s, respectively. Also, the Ratio with Jejunum [6] was found to be 0.46.

In the case of `CC(/C=C1\SC(=S)N(CC(=O)O)C1=O)=C\c1ccccc1`, the permeability in the test on Jejunum [4] stood at 4.34 ×10⁻⁶ cm/s; in the test on Jejunum [5], 10.9 ×10⁻⁶ cm/s. In the test with Jejunum [6], the Ratio was 2.5.

Consider `Cc1c(C)c2c(c(C)c1O)CCC(C)(C(=O)O)O2` (centres undefined) [TROLOX], for which the IC50 was found to be 37 µM in test [2] and 93.5 µM in test [3].

In turn, `COc1ccc(S(=O)(=O)Nc2cc(F)c(O)c(F)c2)cc1` gave a half-maximal inhibitory concentration (IC50) in test [1] of 15.5 µM.

For `Nc1ccc(S(=O)(=O)Nc2cc(F)c(O)c(F)c2)cc1`, in test [1], half-maximal inhibition (IC50) was put at 14.1 µM.

(Values after ChEMBL document CHEMBL1157151, “Design and synthesis of N-(3,5-difluoro-4-hydroxyphenyl)benzenesulfonamides as aldose reductase inhibitors” (Bioorg Med Chem, 2008).)
